Laboratory results from the EternaBench riboswitch data.

Test system: MS2 coat protein
Assay: apparent Kd, MS2 coat protein; higher = weaker binding; RNA-MaP array; FMN 200 µM where present
Summary of the method: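 Designs were transcribed by stalled E. coli RNA polymerase on Illumina sequencing-chip clusters. They were titrated with SNAP-549-labelled MS2 coat protein from 0.7 or 1.5 nM, doubling to 3 µM, without and then with constant ligand. Buffer: 100 mM Tris-HCl pH 7.5, 80 mM KCl, 4 mM MgCl2, BSA, DTT, yeast tRNA, Tween-20. Green signal was normalised to red-channel RNA signal and control-cluster median Fmax. Apparent Kd is the median of filtered per-cluster binding-curve fits.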

[1] = designed as: OFF switch for flavin mononucleotide, no ligand
[2] = ligand present: flavin mononucleotide, designed as: OFF switch for flavin mononucleotide
[3] = designed as: ON switch for flavin mononucleotide, no ligand
[4] = ligand present: flavin mononucleotide, designed as: ON switch for flavin mononucleotide

## GCCAGUUAUGUAGGAUAUGCGCGGCGAGCCUGAGCAGAAGGACAUGAGGAUCACCCAUGUGUUGCGGUCUGAGUACUGAUCGCU
[1]
  apparent Kd: 30.1 nM
[2]
  apparent Kd: 155 nM

## GCCAGUUAUGUAGGAUAUGCGCGGCGAGCCUGAGCAGAAGGACAUGAGGAUCACCCAUGUGUUGCGGUUUGAGUACUAAUCGCU
[1]
  apparent Kd: 31.5 nM
[2]
  apparent Kd: 171 nM

## GCCAUCGCAUGAGGAUAUGCUCCCGUUUCGGGAGCAGAAGGCAUGUCGUAAGACAUGAGGAUCACCCAUGUAGUUAAGAUGGCA
[3]
  apparent Kd: 855 nM
[4]
  apparent Kd: 59.6 nM

## GCCAUCGCAUGAGGAUAUGCUCCGGUUUCCGGAGCAGAAGGCAUGUCGUAAGACAUGAGGAUCACCCAUGUAGUUAAGAUGGCA
[3]
  apparent Kd: 1100 nM
[4]
  apparent Kd: 54.7 nM

## GCCAUCGCAUGAGGAUAUGCUCCGGUUUCCGGAGCAGAAGGCGUGUCAUAAGACAUGAGGAUCACCCAUGUAGCUAAGAUGGCA
[3]
  apparent Kd: 249 nM
[4]
  apparent Kd: 10.8 nM

## GCCAUCGCAUGAGGAUAUGCUCGGGUUUCCCGAGCAGAAGGCAUGUGAUAACACAUGAGGAUCACCCAUGUAGUUAAGAUGGCA
[3]
  apparent Kd: 5.69 nM
[4]
  apparent Kd: 4.83 nM

## GCCAUCGCAUGAGGAUAUGGUCAGGUUUCCUGACCAGAAGGCAUGUCAUAAGACAUGAGGAUCACCCAUGUAGUUAAGAUGGCA
[3]
  apparent Kd: 717 nM
[4]
  apparent Kd: 48.4 nM

## GCCAUCGCGUGAGGAUAUGCUCCGGUUUCCGGAGCAGAAGGCAUGUCAUUAGACAUGAGGAUCACCCAUGUAGUUAAGAUGGCA
[3]
  apparent Kd: 562 nM
[4]
  apparent Kd: 18.2 nM

## GCCAUCGGGUGAGGAUAUAAAAUUAUGAUUAAAUUAGAAGGCAUCUCAUAAGACAUGAGGAUCACCCAUGUAGUUAAGAUGGCA
[3]
  apparent Kd: 90.6 nM
[4]
  apparent Kd: 31.9 nM

## GCCAUCGUAUGAGGAUAUGGCACCGAAACGGUGCCAGAAGGCAUGUCAAUAGACAUGAGGAUCACCCAUGUAUUAUCGAUGGCA
[3]
  apparent Kd: 367 nM
[4]
  apparent Kd: 37.1 nM

## GCCCGGCCCGGGCCCACGGCAUCACAGGAUAUGCCGAUCACAUGAGGAUCACCCAUGUCAACUCCGCAGAAGGGUGAUAUCGUG
[3]
  apparent Kd: 322 nM
[4]
  apparent Kd: 33.2 nM

## GCCGAGUGAGGAUAUACAUGAGGAUCACCCAUGUAAACACGAAAGCAAGUGUCCCUCAGUAGAAGGCGCCUGGA
[1]
  apparent Kd: 14.2 nM
[2]
  apparent Kd: 16.6 nM

## GCCGGUUAAGUCAGGAUAUACCUAUGGAUACAUAGGUAGAAGGGACAUGAGGAUCACCCAUGUUCCUCAUCGGC
[1]
  apparent Kd: 16.1 nM
[2]
  apparent Kd: 48.9 nM

## GCCUGAUCCACUUUAGGCCCAGACAGAAGGGCACACGGUCUAAGUCACAUGAGGAUCACCCAUGUGCAGGAUAUGUCUCGACUC
[1]
  apparent Kd: 8.88 nM
[2]
  apparent Kd: 26.2 nM

## GCCUUACAUGAGGAUCACCCAUGUGAGGAUAUUAACAGCUGCACUACUGAAGCGGCUGUAAGAAGGCACGUGGU
[1]
  apparent Kd: 30.5 nM
[2]
  apparent Kd: 37.8 nM

## GCCUUAUCUGUCAGGAUAUACAAUAUUUUUUUUUUGUAGAAGGGACAUGAGGAUCACCCAUGUACAUUACAUUG
[1]
  apparent Kd: 31.3 nM
[2]
  apparent Kd: 71.8 nM

## GCGACGAUCGAGAAGGCCACUACAUGAGGAUCACCCAUGUCGUGGUGUAUUGGAGGAUAUCGAUCAGCGUCUUAUGAGGACAUG
[1]
  apparent Kd: 5.13 nM
[2]
  apparent Kd: 7.68 nM

## GCGAGUAAAGCAGGAUAUCUAAUAUCACGGAAACAUGAGGAUCACCCAUGUAGAGAAGGGCUAAGUCAUACAAUUCGAACUCGC
[1]
  apparent Kd: 14.1 nM
[2]
  apparent Kd: 10.5 nM

## GCGAUUAAGUAGAAGGUACGAUAUAUAUCAUUGUAAGGAUAUACUUACAUGAGGAUCACCCAUGUUAAAGGUUAUAAUAAUCGC
[3]
  apparent Kd: 94.6 nM
[4]
  apparent Kd: 28 nM

## GCGAUUUUGUAAGGAUAUACUCGAGUUUUAAGAGUAGAAGGUACUUACAUGAGGAUCACCCAUGUCUAACGAAAUACUAGUCGC
[3]
  apparent Kd: 10.5 nM
[4]
  apparent Kd: 8.44 nM

## GCGCCAUCGUGAGAUGGCGUAUAUACAUGAGGAUCACCCAUGUAGGAUAUCGAUUGCUUUGCAGUCGAGAAGGGCAUGUAAUUU
[1]
  apparent Kd: 33.5 nM
[2]
  apparent Kd: 43.9 nM

## GCGCUACAUGAGGAUCACCCAUGUGCGAACGCACGAGGAUAUGCAUGGGCUAAUGCUGGUGCAGAAGGCGUGGCGC
[3]
  apparent Kd: 31.8 nM
[4]
  apparent Kd: 22.6 nM

## GCGGCUCACAUGAGGAUCACCCAUGUUCGCAUAUUGUGAAACAGAAGGCGGACUCAGCGAUGGGCCGAGGAUAUGUUUCCCACA
[3]
  apparent Kd: 124 nM
[4]
  apparent Kd: 25.8 nM

## GCGGUACAUGAGGAUCACCCAUGUCAGGAUAUCCGCUGUUUGUCGAUUGGCAGGCGGUGGAGAAGGGACCUCGC
[1]
  apparent Kd: 97.5 nM
[2]
  apparent Kd: 98.5 nM

## GCGGUACAUGAGGAUCACCCAUGUCAGGAUAUCCGCUGUUUGUUGAUUGGCAGGCGGUGGAGAAGGGACUUCGC
[1]
  apparent Kd: 35.2 nM
[2]
  apparent Kd: 33.4 nM

## GCGUACAUAUCAGGAUAUCAUAUUAUUGUUUUACUCAGUGUAUACAUGAGGAUCACCCAUGUUCUUGAGAAGGGAUAUGUACGC
[1]
  apparent Kd: 8.22 nM
[2]
  apparent Kd: 9.91 nM

## GCGUACAUAUCAGGAUAUCAUAUUAUUGUUUUACUCAGUGUAUACAUGAGGAUCACCCAUGUUCUUGAGAAGGGAUUACUACGC
[1]
  apparent Kd: 15.2 nM
[2]
  apparent Kd: 14.7 nM

## GCGUACAUAUCAGGAUAUCAUUGUAUUGUUUAACUCAGUGUAUACAUGAGGAUCACCCAUGUUCUUGAGAAGGGAUUACUACGC
[1]
  apparent Kd: 14.1 nM
[2]
  apparent Kd: 15.4 nM

## GCGUCAGAAUUAAUUGUGACAUACAGAAGGCAAUAGUUAAUUUCAGACAUGAGGAUCACCCAUGUUGAGGAUAUGUAGAGAAUC
[1]
  apparent Kd: 11.8 nM
[2]
  apparent Kd: 10.5 nM

## GCGUGGUUCUAGAAGGUGCUAGCGAUAAGCUAGCAAGGAUAUAGACAUGAGGAUCACCCAUGUCUUAAAGAAAUGGACACACGC
[1]
  apparent Kd: 5.04 nM
[2]
  apparent Kd: 5.55 nM

## GCGUUAGAAACACAUGUAUUACAUGAGGAUCACCCAUGUUACUAGGAUAUGUAUUAGAAUUUACAACAGAAGGAGUAAGAACGC
[1]
  apparent Kd: 10.8 nM
[2]
  apparent Kd: 14.6 nM

## GCGUUCUUGUAGAAGGUACUUUCGACAUCUUAUAAACGCUUGACACAUGAGGAUCACCCAUGUUGUAAGGAUAUACAUGAACGC
[3]
  apparent Kd: 6.61 nM
[4]
  apparent Kd: 6.41 nM

## GCUACGUCAGGAUAUCUGAUGUCUAACUUCGGUUAGACAUCAGAGAAGGGACAUGAGGAUCACCCAUGUAGCAA
[1]
  apparent Kd: 93.5 nM
[2]
  apparent Kd: 122 nM

## GCUAGGAGUGUGAGGAUAUGCUGUACCUUGGUACAGCAGAAGGCACAUGAGGAUCACCCAUGUGAAGACCUAGC
[1]
  apparent Kd: 25.9 nM
[2]
  apparent Kd: 151 nM

## GCUAGUAUUGCAGGAUAUUGAGAAUAAUUUUGGCAAGAAGGGCAUUACAUGAGGAUCACCCAUGUUUUCCUUAGUCAUACUAGC
[1]
  apparent Kd: 6.39 nM
[2]
  apparent Kd: 5.85 nM

## GCUAGUAUUGCAGGAUAUUGUGUUUAAUUAUGGCAAGAAGGGCAUUACAUGAGGAUCACCCAUGUUUUCCUUAGUCAUACUAGC
[1]
  apparent Kd: 5.57 nM
[2]
  apparent Kd: 6.63 nM

## GCUCGAUGCGCUGAGCACAUGAGGAUCACCCAUGUAAAUGGUCAGGAUAUUUACGUGCUUUAUGUAGAGAAGGGACCAUCGAGC
[3]
  apparent Kd: 286 nM
[4]
  apparent Kd: 30.9 nM

## GCUCGUAGACAGAAGGCGACAUGAGGAUCACCCAUGUUGGCUCGGGUAUGACCAAUCCGCAUGAUCGAGGAUAUGUCCGCGGGC
[1]
  apparent Kd: 287 nM
[2]
  apparent Kd: 16.4 nM

## GCUCUAUGCUAGAAGGCGUGAAACAUGAGGAUCACCCAUGUCAGAGAUAUGAGGAUAUGGCAUAGAGCAAAAGACGGAAACGUC
[3]
  apparent Kd: 18.7 nM
[4]
  apparent Kd: 5.25 nM

## GCUGACGAUGUAGGAUAUCAGUAUAAUAAAUACUGAGAAGGACAUGAGGAUCACCCAUGUAAACUCCGUCAGCAGAGGAAACUC
[1]
  apparent Kd: 19.6 nM
[2]
  apparent Kd: 24.1 nM

## GCUGACGAUGUAGGAUAUCAGUAUAAUAAAUACUGAGAAGGACAUGAGGAUCACCCAUGUAACUCACGUCAGCAGAGGAAACUC
[1]
  apparent Kd: 17.6 nM
[2]
  apparent Kd: 20.4 nM

## GCUGACGAUGUAGGAUAUCUCGACGAUAAGUCGAGAGAAGGACAUGAGGAUCACCCAUGUAAACUCGCGUCAGCGAGGAAACUC
[1]
  apparent Kd: 17.9 nM
[2]
  apparent Kd: 20.1 nM

## GCUGACGUAGGAUAUCAAUAGCCUCACAUGAGGAUCACCCAUGUCGGUAGGUGUACUGGAUGAGAAGGACGUCGUU
[1]
  apparent Kd: 38.3 nM
[2]
  apparent Kd: 23.9 nM

## GCUGCAUAGGCAGGAUAUGCAACAAUGAGAAUAAAAUAUAACUCAUUGACAUGAGGAUCACCCAUGUAGAAGGGCCUGUGCAGU
[1]
  apparent Kd: 19 nM
[2]
  apparent Kd: 18.2 nM

## GCUGCAUAGUCAGGAUAUGCAAAGUAAUGUAUGGAAACAUACAUUACAACAUGAGGAUCACCCAUGUAGAAGGGACUGUGCAGU
[1]
  apparent Kd: 13.9 nM
[2]
  apparent Kd: 12.2 nM

## GCUGCGCGAGGAUAUGCGGUUCGCGCGGUGGCCCGUGGCGGACAUGAGGAUCACCCAUGUAGAAGGCGUGCGGG
[1]
  apparent Kd: 11.1 nM
[2]
  apparent Kd: 12.1 nM

## GCUGCGCGAGGAUAUGCGGUUCGCGCUGUGGCCCGUGGCGGACAUGAGGAUCACCCAUGUAGAAGGCGUGCGGG
[1]
  apparent Kd: 13 nM
[2]
  apparent Kd: 15.1 nM

## GCUGCGCGAGGAUAUGCGGUUUGUGCUGUGGCCCGUGGCGUACAUGAGGAUCACCCAUGUAGAAGGCGUGUGGG
[1]
  apparent Kd: 26.1 nM
[2]
  apparent Kd: 28.9 nM

## GCUGCUUAUGAGAAGGCGAUCAUGAAACAUGAUCGAGGAUAUCAUGUAAACAUGAGGAUCACCCAUGUAUGGGUAUUAUGCAGC
[3]
  apparent Kd: 374 nM
[4]
  apparent Kd: 37.6 nM

## GCUGGCAUGCAAGGAUAUCCUUCCGAGUAGGAAGGAGAAGGUGCUUGUGGGACAUGAGGAUCACCCAUGUAUGUUGGCCACGAC
[3]
  apparent Kd: 134 nM
[4]
  apparent Kd: 79.2 nM

## GCUGGGUCAGGAUAUACAAGAUCGAAAGAUCUGUGAAACGAACAUGAGGAUCACCCAUGUAGAAGGGACUGGGC
[1]
  apparent Kd: 20.5 nM
[2]
  apparent Kd: 33.2 nM

## GCUGUCGCAUGAGGAUAUGGUCAGCUUUGCUGACCAGAAGGCAUGUCAAUAGACAUGAGGAUCACCCAUGUGGUUAGGGCGGCU
[3]
  apparent Kd: 1030 nM
[4]
  apparent Kd: 93.5 nM

## GCUGUCGCGUGAGGAUAUGGUCGGCUGUGCUGACCAGAAGGCAUGUCGAUAGACAUGAGGAUCACCCAUGUGGUUAGGGCGGCU
[3]
  apparent Kd: 790 nM
[4]
  apparent Kd: 313 nM

## GCUUGUGAAGGAUAUACUGGCGGCGUGCGCUCGGCGCGCGCACAUGAGGAUCACCCAUGUAGAAGGUCAAACGU
[1]
  apparent Kd: 14.3 nM
[2]
  apparent Kd: 13.1 nM

## GCUUUAGCACAUGAGGAUCACCCAUGUAGCGUGGGCUUACACAGAAGGGCAAACCGUUACGGGAUGUAGGAUAUGUGCAAAAUG
[3]
  apparent Kd: 196 nM
[4]
  apparent Kd: 68.6 nM
